How the values were obtained:
Mus musculus [1] = experiment: Trypanocidal Activity at I.C.E. value 0.58 when administered subcutaneously.; assay type: functional
Procedure, shortened: (§1)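 Mice, in groups of five per dose, were given a standard inoculum of blood-stage T. rhodesiense that is lethal to all untreated controls, then dosed subcutaneously. Usually 11 dose levels were used (2^n × 0.42 mg/kg).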

Mus musculus [2] = experiment: Trypanocidal Activity at I.C.E. value 0.51 when administered perorally.; assay type: functional
Mus musculus [3] = experiment: Trypanocidal Activity at I.C.E. value 0.79 when administered subcutaneously.; assay type: functional; procedure, shortened: as §1
Mus musculus [4] = experiment: Trypanocidal Activity at I.C.E. value >0.5 when administered perorally.; assay type: functional
Mus musculus [5] = experiment: Trypanocidal Activity at I.C.E. value 0.48 when administered perorally.; assay type: functional
Mus musculus [6] = experiment: Fraction of mice that were cured after oral administration at a dose of 424 mg/kg and I.C.E. value of 0.84; assay type: functional
Mus musculus [7] = experiment: Fraction of mice that were cured after oral administration at a dose of 53 mg/kg and I.C.E. value of 0.84; assay type: functional
Mus musculus [8] = experiment: Fraction of mice that were cured after oral administration at a dose of 6.6 mg/kg and I.C.E. value of 0.84; assay type: functional
Mus musculus [9] = experiment: Fraction of mice that were cured after subcutaneous administration at a dose of 0.42 mg/kg and I.C.E. value of 0.54; assay type: functional
Mus musculus [10] = experiment: Fraction of mice that were cured after subcutaneous administration at a dose of 0.83 mg/kg and I.C.E. value of 0.54; assay type: functional
Mus musculus [11] = experiment: Fraction of mice that were cured after subcutaneous administration at a dose of 1.67 mg/kg and I.C.E. value of 0.54; assay type: functional
Mus musculus [12] = experiment: Fraction of mice that were cured after subcutaneous administration at a dose of 106 mg/kg and I.C.E. value of 0.54; assay type: functional
Mus musculus [13] = experiment: Fraction of mice that were cured after subcutaneous administration at a dose of 13 mg/kg and I.C.E. value of 0.54; assay type: functional
Mus musculus [14] = experiment: Fraction of mice that were cured after oral administration at a dose of 26 mg/kg and I.C.E. value of 0.84; assay type: functional
Mus musculus [15] = experiment: Fraction of mice that were cured after oral administration at a dose of 3.3 mg/kg and I.C.E. value of 0.84; assay type: functional
Mus musculus [16] = experiment: Fraction of mice that were cured after oral administration at a dose of 0.42 mg/kg and I.C.E. value of 0.84; assay type: functional
Mus musculus [17] = experiment: Trypanocidal Activity at I.C.E. value 0.54 when administered subcutaneously.; assay type: functional
Procedure, shortened: (§2)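 Blood-stage T. rhodesiense infection came from a standard inoculum lethal to all untreated mice. Drug was given by subcutaneous injection to groups of five mice. Survival beyond 30 days counted as cure. […] Sub-curative doses scored 0, and data were normalized at each dose.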

Mus musculus [18] = experiment: Fraction of mice that were cured after subcutaneous administration at a dose of 424 mg/kg and I.C.E. value of 0.54; assay type: functional
Mus musculus [19] = experiment: Fraction of mice that were cured after subcutaneous administration at a dose of 53 mg/kg and I.C.E. value of 0.54; assay type: functional
Mus musculus [20] = experiment: Fraction of mice that were cured after subcutaneous administration at a dose of 6.6 mg/kg and I.C.E. value of 0.54; assay type: functional
Mus musculus [21] = experiment: Curative activity of the Compound after Subcutaneous administration at a dose of 6.6 mg/kg and I.C.E. value of 0.54 for 30 days; 5/5; assay type: functional
Mus musculus [22] = experiment: Curative activity of the Compound after oral administration at a dose of 106 mg/kg ( T-Toxic)and I.C.E. value of 0.49 for 30 days; 5/5; assay type: functional
Mus musculus [23] = experiment: Curative activity of the Compound after oral administration at a dose of 13 mg/kg and I.C.E. value of 0.49 for 30 days; 2/5; assay type: functional
Mus musculus [24] = experiment: Curative activity of the Compound after oral administration at a dose of 212 mg/kg ( T-Toxic)and I.C.E. value of 0.49 for 30 days; 5/5; assay type: functional
Mus musculus [25] = experiment: Fraction of mice that were cured after subcutaneous administration at a dose of 212 mg/kg and I.C.E. value of 0.54; assay type: functional
Mus musculus [26] = experiment: Fraction of mice that were cured after subcutaneous administration at a dose of 26 mg/kg and I.C.E. value of 0.54; assay type: functional
Mus musculus [27] = experiment: Fraction of mice that were cured after subcutaneous administration at a dose of 3.3 mg/kg and I.C.E. value of 0.54; assay type: functional
Mus musculus [28] = experiment: Curative activity of the Compound after Subcutaneous administration at a dose of 3.3 mg/kg and I.C.E. value of 0.54 for 30 days; 24/25; assay type: functional
Mus musculus [29] = experiment: Curative activity of the Compound after Subcutaneous administration at a dose of 0.42 mg/kg and I.C.E. value of 0.54 for 30 days; 2/5; assay type: functional
Mus musculus [30] = experiment: Curative activity of the Compound after Subcutaneous administration at a dose of 0.83 mg/kg and I.C.E. value of 0.54 for 30 days; 27/30; assay type: functional
Mus musculus [31] = experiment: Curative activity of the Compound after oral administration at a dose of 424 mg/kg ( T-Toxic)and I.C.E. value of 0.49 for 30 days; 10/10; assay type: functional
Mus musculus [32] = experiment: Curative activity of the Compound after oral administration at a dose of 53 mg/kg ( T-Toxic) and I.C.E. value of 0.49 for 30 days; 5/5; assay type: functional
Mus musculus [33] = experiment: Curative activity of the Compound after Subcutaneous administration at a dose of 1.67 mg/kg and I.C.E. value of 0.54 for 30 days; 10/10; assay type: functional
Mus musculus [34] = experiment: Curative activity of the Compound after Subcutaneous administration at a dose of 13 mg/kg and I.C.E. value of 0.54 for 30 days; 10/10; assay type: functional
Mus musculus [35] = experiment: Curative activity of the Compound after Subcutaneous administration at a dose of 26 mg/kg ( T-Toxic) and I.C.E. value of 0.54 for 30 days; 11/15; assay type: functional
Mus musculus [36] = experiment: Fraction of mice that were cured after oral administration at a dose of 0.83 mg/kg and I.C.E. value of 0.84; assay type: functional
Mus musculus [37] = experiment: Fraction of mice that were cured after oral administration at a dose of 1.67 mg/kg and I.C.E. value of 0.84; assay type: functional
Mus musculus [38] = experiment: Fraction of mice that were cured after oral administration at a dose of 13 mg/kg and I.C.E. value of 0.84; assay type: functional
Mus musculus [39] = experiment: Fraction of mice that were cured after oral administration at a dose of 212 mg/kg and I.C.E. value of 0.84; assay type: functional
Mus musculus [40] = experiment: Curative activity of the Compound after oral administration at a dose of 26 mg/kg and I.C.E. value of 0.49 for 30 days; 10/10; assay type: functional
Mus musculus [41] = experiment: Fraction of mice that were cured after oral administration at a dose of 106 mg/kg and I.C.E. value of 0.49
Mus musculus [42] = experiment: Trypanocidal Activity at I.C.E. value 0.65 when administered perorally.; assay type: functional
Mus musculus [43] = experiment: Trypanocidal Activity at I.C.E. value 0.48 when administered subcutaneously.; assay type: functional; procedure, shortened: as §2
Mus musculus [44] = experiment: Trypanocidal Activity at I.C.E. value 0.52 when administered perorally.; assay type: functional
Mus musculus [45] = experiment: Trypanocidal Activity at I.C.E. value 0.86 when administered subcutaneously.; assay type: functional; procedure, shortened: as §1
Mus musculus [46] = experiment: Trypanocidal Activity at I.C.E. value 0.67 when administered subcutaneously.; assay type: functional; procedure, shortened: as §1
Mus musculus [47] = experiment: Trypanocidal Activity at I.C.E. value 0.7 when administered subcutaneously.; assay type: functional; procedure, shortened: as §1
Mus musculus [48] = experiment: Trypanocidal Activity at I.C.E. value 0.76 when administered subcutaneously.; assay type: functional; procedure, shortened: as §1
Mus musculus [49] = experiment: Trypanocidal Activity at I.C.E. value 0.28 when administered perorally.; assay type: functional
Mus musculus [50] = experiment: Trypanocidal Activity at I.C.E. value 0.83 when administered subcutaneously.; assay type: functional; procedure, shortened: as §1
Mus musculus [51] = experiment: Trypanocidal Activity at I.C.E. value 0.16 when administered perorally.; assay type: functional
Mus musculus [52] = experiment: Trypanocidal Activity at I.C.E. value 0.31 when administered subcutaneously.; assay type: functional; procedure, shortened: as §2
Mus musculus [53] = experiment: Trypanocidal Activity at I.C.E. value 0.28 when administered subcutaneously.; assay type: functional; procedure, shortened: as §2
Mus musculus [54] = experiment: Trypanocidal Activity at I.C.E. value 0.65 when administered subcutaneously.; assay type: functional; procedure, shortened: as §1
[55] = test system: Trypanosoma brucei rhodesiense; experiment: In Vitro Trypanosomal activity in rats was measured uptake of radiolabeled Leucine; assay type: functional; settings: read-out: ID50 (the source's name)
Procedure, shortened: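 Trypanosomes harvested from infected rats, cultured 3 h with several concentrations of drug, usually 0.1–100 µg/mL. Radiolabeled L-leucine uptake measured. ID50 is the concentration in µg/mL giving 50% inhibition of incorporation.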

[56] = test system: Trypanosoma brucei rhodesiense; experiment: In Vitro Trypanosomal activity in rats was measured uptake of radiolabeled Thymidine; assay type: functional; settings: read-out: ID50 (the source's name)
Procedure, shortened: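 Parasites harvested from infected rats and incubated 3 h across a drug concentration series, usually 0.1–100 µg/mL. Incorporation of radiolabeled thymidine measured. ID50 is the concentration (µg/mL) producing 50% inhibition.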

`Br.C[n+]1c(-c2ccc(/C=C/C=N/NC3=NCCCN3)cc2)cn2ccccc21.[Br-]` was tested, and the CD50 (Mus musculus [1]) was 0.06 mg/kg and the CD50 (Mus musculus [2]) was 13 mg/kg.
`Br.C[n+]1c(/C=C/c2ccc(/C=N/NC3=NCCN3)cc2)cn2ccccc21.[Br-]` gave a CD50 (Mus musculus [3]) of 0.2 mg/kg and a CD50 (Mus musculus [4]) of 13 mg/kg.
`C[n+]1c(-c2ccc(/C=N/NC(=N)N)cc2)cn2ccccc21.Cc1ccc(S(=O)(=O)O)cc1.Cc1ccc(S(=O)(=O)[O-])cc1` gave a CD50 (Mus musculus [5]) of 26 mg/kg, a Fraction cured (Mus musculus [6]) of 1 and a Fraction cured (Mus musculus [7]) of 1. It also gave a Fraction cured (Mus musculus [8]) of 0, a Fraction cured (Mus musculus [9]) of 0.4 and a Fraction cured (Mus musculus [10]) of 0.9. The Fraction cured (Mus musculus [11]) was 1, the Fraction cured (Mus musculus [12]) was 0 and the Fraction cured (Mus musculus [13]) was 1. The Fraction cured (Mus musculus [14]) was 1, the Fraction cured (Mus musculus [15]) was 0 and the Fraction cured (Mus musculus [16]) was 0. For the same compound, the CD50 (Mus musculus [17]) was 0.8 mg/kg, the Fraction cured (Mus musculus [18]) was 0 and the Fraction cured (Mus musculus [19]) was 0. It also gave a Fraction cured (Mus musculus [20]) of 1, a Survivors (Mus musculus [21]) of 5 and a Survivors (Mus musculus [22]) of 5. It also gave a Survivors (Mus musculus [23]) of 2, a Survivors (Mus musculus [24]) of 5 and a Fraction cured (Mus musculus [25]) of 0. For the same compound, the Fraction cured (Mus musculus [26]) was 0.73, the Fraction cured (Mus musculus [27]) was 0.96 and the Survivors (Mus musculus [28]) was 24. For the same compound, the Survivors (Mus musculus [29]) was 2, the Survivors (Mus musculus [30]) was 27 and the Survivors (Mus musculus [31]) was 10. For the same compound, the Survivors (Mus musculus [32]) was 5, the Survivors (Mus musculus [33]) was 10 and the Survivors (Mus musculus [34]) was 10. It also gave a Survivors (Mus musculus [35]) of 11, a Fraction cured (Mus musculus [36]) of 0 and a Fraction cured (Mus musculus [37]) of 0. For the same compound, the Fraction cured (Mus musculus [38]) was 0.4, the Fraction cured (Mus musculus [39]) was 1 and the Survivors (Mus musculus [40]) was 10. The Fraction cured (Mus musculus [41]) was 1.
`CN(C)C(=N)N/N=C/c1ccc(-c2cn3ccccc3[n+]2C)cc1.I.[I-]` showed a CD50 (Mus musculus [42]) of 6.6 mg/kg and a CD50 (Mus musculus [43]) of 0.2 mg/kg.
Work on `Br.Cc1cccc2n1cc(/C=C/c1ccc(/C=N/NC3=NCCN3)cc1)[n+]2C.[Br-]` yielded a CD50 (Mus musculus [44]) of 26 mg/kg and a CD50 (Mus musculus [45]) of 0.4 mg/kg.
`Br.Cc1cccc2n1cc(COc1ccc(/C=N/NC3=NCCCN3)cc1)[n+]2C.[Br-]` gave a CD50 (Mus musculus [46]) of 0.4 mg/kg and a CD50 (Mus musculus [47]) of 0.8 mg/kg.
For `Br.Cc1ccc2n(c1)cc(-c1ccc(/C=N/NC3=NCCCN3)cc1)[n+]2C.[Br-]`, the CD50 (Mus musculus [48]) was 0.2 mg/kg.
Compound `CCCCSc1ccc2n(c1)cc(-c1ccc(/C=N/NC(=N)N)cc1)[n+]2C.Cc1ccc(S(=O)(=O)O)cc1.Cc1ccc(S(=O)(=O)[O-])cc1` has a CD50 (Mus musculus [49]) of 106 mg/kg and a CD50 (Mus musculus [50]) of 0.4 mg/kg.
`Br.C[n+]1ccccc1COc1ccc(/C=N/NC2=NCCCN2)cc1.[Br-]` gave a CD50 (Mus musculus [51]) of 212 mg/kg and a CD50 (Mus musculus [52]) of 6.6 mg/kg.
For `Cc1ccc2n(c1)cc(-c1ccc(/C=N/Nc3nccs3)cc1)[n+]2C.[Br-]`, the CD50 (Mus musculus [53]) was 106 mg/kg.
Work on `C[n+]1c(-c2ccc(/C=N/Nc3nc[nH]n3)cc2)cn2ccccc21.[Br-]` yielded a CD50 (Mus musculus [54]) of 0.8 mg/kg, an IC50 [55] greater than 10 µg/mL and an IC50 [56] of 0.5 µg/mL.
